Here are results for 21 molecules from ChEMBL document CHEMBL1157353, “Synthesis and biological evaluation of (-)- and (+)-debromoflustramine B and its analogues as selective butyrylcholinesterase inhibitors” (J Med Chem, 2008).

As a reminder, the IC50 is the point on the concentration scale where inhibition reaches its midpoint. The low end stands for inhibition by little substance, the high end for a need for much substance.

Active and inactive are the calls of the source. The calls are words filed in the database; no cut-off is given here.

T1 sequence (P06276 whole entry): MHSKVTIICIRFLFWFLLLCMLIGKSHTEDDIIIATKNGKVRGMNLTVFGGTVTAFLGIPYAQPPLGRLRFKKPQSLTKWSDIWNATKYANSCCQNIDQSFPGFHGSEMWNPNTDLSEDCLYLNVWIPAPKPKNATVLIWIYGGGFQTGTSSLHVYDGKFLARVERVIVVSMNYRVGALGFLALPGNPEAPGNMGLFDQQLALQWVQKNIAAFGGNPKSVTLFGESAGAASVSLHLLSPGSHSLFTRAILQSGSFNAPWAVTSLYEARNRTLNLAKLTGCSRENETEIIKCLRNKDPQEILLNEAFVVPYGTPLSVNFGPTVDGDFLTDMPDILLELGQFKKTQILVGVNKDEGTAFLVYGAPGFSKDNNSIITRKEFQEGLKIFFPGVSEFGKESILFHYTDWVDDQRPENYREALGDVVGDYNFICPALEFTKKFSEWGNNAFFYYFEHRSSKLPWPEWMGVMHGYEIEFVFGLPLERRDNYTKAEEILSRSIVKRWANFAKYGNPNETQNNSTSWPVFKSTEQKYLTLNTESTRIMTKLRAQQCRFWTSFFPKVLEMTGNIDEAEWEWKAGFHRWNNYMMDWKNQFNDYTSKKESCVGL

One experiment has as its target T1, Cholinesterase (Homo sapiens, UniProt P06276). Kind of experiment: Inhibition of human plasma BChE after 20 mins by Ellman's method. Type of experiment: cell-free. Summed up:
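Human plasma BChE, Ellman method, in 0.1 M phosphate buffer pH 8.0 with 340 µM butyrylthiocholine iodide. Compounds were preincubated with enzyme for 20 min at 37 °C before substrate was added, and an enzyme-free blank corrected for nonenzymatic hydrolysis. Compounds were screened at 1 mM; those giving >30% inhibition were run at nine concentrations (10-3–10-7 M), three times in triplicate. IC50 came from probit-transformed % activity versus log concentration.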
On the technique in general: In Ellman's method for cholinesterases, released thiocholine reacts with DTNB.
On to `CC(C)=CCN1c2ccccc2[C@]2(CC=C(C)C)CCN(C)[C@H]12` [(-)-DEBROMOFLUSTRAMINE B], for which 1.37 µM corresponded to half-maximal inhibition (IC50). In the case of `COc1ccc2c(c1)C1(CC=C(C)C)CCN(Cc3ccccc3)C1N2CC=C(C)C` (configuration not stated), the IC50 was 50 µM. This IC50 is about 36-fold higher than that of the molecule before. Still for that read-out and setting: then `COc1ccc2c(c1)C1(CC=C(C)C)CCN(C)C1N2Cc1ccccc1` (configuration not stated), with 7.54 µM; and `CC(C)=CCC12CCN(C)C1N(Cc1ccccc1)c1ccccc12` (configuration not stated), with 10 µM; and `COc1ccc2c(c1)C1(Cc3ccccc3)CCN(C)C1N2Cc1ccccc1` (configuration not stated), with 5.89 µM.

The molecule `CC(C)=CCN1c2ccccc2C2(CC=C(C)C)CCN(C)C12` (racemic) [(+/-)-DEBROMOFLUSTRAMINE B] registered an IC50 of 2.59 µM.

`CC(C)=CCN1c2ccccc2[C@@]2(CC=C(C)C)CCN(C)[C@@H]12` [(+)-DEBROMOFLUSTRAMINE B] gave an IC50 of 10300 µM. On the same count and under the same terms, then `COc1ccc2c(c1)C1(CC=C(C)C)CCN(C)C1N2CC=C(C)C` (configuration not stated), with 4.59 µM. The same measure, in the same setting: then `CN1CCC2(Cc3ccccc3)c3ccccc3N(Cc3ccccc3)C12` (configuration not stated), with 22.1 µM. Still for that read-out and setting: then `CC(C)=CCN1c2ccccc2C2(CC=C(C)C)CCNC12` (configuration not stated) [DEMETHYLDEBROMOFLUSTRAMINE B], with 0.26 µM; and `CC(C)=CCN1CCC2(CC=C(C)C)c3ccccc3N(CC=C(C)C)C12` (configuration not stated), with 1.72 µM.

In a further experiment the target is T1, Cholinesterase. Kind of experiment: Inhibition of human plasma BChE at <10000 uM after 20 mins by Ellman's method. Format: cell-free.
As to `CC(C)=CCN1c2ccccc2[C@]2(CC=C(C)C)CCN(C)[C@H]12` [(-)-DEBROMOFLUSTRAMINE B], the result was inactive.

On to `CCCN1c2ccccc2C2(CCC)CCN(C)C12` (configuration not stated), for which the result was inactive. The same measure, in the same setting: then `CN1CCC2(C)c3ccccc3N(C)C12` (configuration not stated), with “inactive”; and `CC(C)CCN1c2ccccc2C2(CCC(C)C)CCN(C)C12` (configuration not stated), with “inactive”; and `CCN1c2ccccc2C2(CC)CCN(C)C12` (configuration not stated), with “inactive”. As for `COc1ccc2c(c1)C1(Cc3ccccc3)CCN(Cc3ccccc3)C1N2Cc1ccccc1` (configuration not stated), the result was inactive. The same measure, in the same setting: then `COc1ccc2c(c1)C1(CC=C(C)C)CCN(Cc3ccccc3)C1N2Cc1ccccc1` (configuration not stated), with “inactive”; and `CC(C)=CCC12CCN(C)C1N(C)c1ccccc12` (configuration not stated), with “inactive”. Same read-out and setting: then `CN1CCC2(Cc3ccncc3)c3ccccc3N(Cc3ccncc3)C12` (configuration not stated), with “inactive”. Still for that read-out and setting: then `CC(C)=CCN1c2ccccc2C2(CC=C(C)C)CCN(Cc3ccccc3)C12` (configuration not stated), with “inactive”. As for `CN1CCC2(Cc3ccncc3)c3ccccc3N(Cc3ccccc3)C12` (configuration not stated), the outcome was inactive.
